What was measured:
[1] = target: Dual specificity tyrosine-phosphorylation-regulated kinase 1A (Homo sapiens) (UniProt Q13627); assay: Inhibition of human recombinant DYRK1A at 40 nM in presence of ATP by radiometric assay relative to control
[2] = target: Ephrin type-A receptor 7 (Homo sapiens) (UniProt Q15375); assay: Inhibition of human recombinant EphA7 at 40 nM in presence of ATP by radiometric assay relative to control
[3] = target: Serine/threonine-protein kinase MARK2 (Homo sapiens) (UniProt Q7KZI7); assay: Inhibition of human recombinant MARK2 at 40 nM in presence of ATP by radiometric assay relative to control
[4] = target: T1, Serine/threonine-protein kinase Nek11 (Homo sapiens) (UniProt Q8NG66); assay: Inhibition of human recombinant NEK11 at 40 nM in presence of ATP by radiometric assay relative to control
T1 sequence (whole entry): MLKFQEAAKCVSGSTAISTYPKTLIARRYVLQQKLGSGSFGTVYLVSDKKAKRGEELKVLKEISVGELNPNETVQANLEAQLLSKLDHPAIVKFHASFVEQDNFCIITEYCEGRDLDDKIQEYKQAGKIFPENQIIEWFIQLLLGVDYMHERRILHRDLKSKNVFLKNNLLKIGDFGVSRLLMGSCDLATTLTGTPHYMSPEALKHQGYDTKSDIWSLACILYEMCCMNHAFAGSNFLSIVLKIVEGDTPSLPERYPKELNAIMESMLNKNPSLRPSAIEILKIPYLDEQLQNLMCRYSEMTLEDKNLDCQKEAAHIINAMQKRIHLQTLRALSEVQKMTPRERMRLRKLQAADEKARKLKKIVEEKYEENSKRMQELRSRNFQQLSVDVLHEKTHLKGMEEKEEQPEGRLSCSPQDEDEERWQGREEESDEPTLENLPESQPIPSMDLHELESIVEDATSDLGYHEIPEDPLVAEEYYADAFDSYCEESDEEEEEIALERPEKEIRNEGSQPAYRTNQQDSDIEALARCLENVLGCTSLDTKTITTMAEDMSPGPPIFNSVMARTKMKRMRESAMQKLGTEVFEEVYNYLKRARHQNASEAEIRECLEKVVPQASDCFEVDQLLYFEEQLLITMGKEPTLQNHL

[5] = target: T2, Tribbles homolog 2 (Homo sapiens) (UniProt Q92519); assay: Inhibition of human recombinant Trb2 at 40 nM in presence of ATP by radiometric assay relative to control
T2 sequence (whole entry): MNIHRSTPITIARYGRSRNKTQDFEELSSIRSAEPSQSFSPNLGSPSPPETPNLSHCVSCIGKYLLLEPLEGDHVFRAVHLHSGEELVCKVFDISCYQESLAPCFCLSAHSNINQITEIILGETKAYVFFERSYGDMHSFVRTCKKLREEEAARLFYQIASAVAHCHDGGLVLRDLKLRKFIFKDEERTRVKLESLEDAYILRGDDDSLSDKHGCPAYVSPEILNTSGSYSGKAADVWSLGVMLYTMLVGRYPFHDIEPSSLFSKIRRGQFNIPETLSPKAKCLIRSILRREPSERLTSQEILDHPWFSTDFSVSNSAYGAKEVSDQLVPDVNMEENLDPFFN

[6] = target: Bone morphogenetic protein receptor type-1B (Homo sapiens) (UniProt O00238); assay: Inhibition of human recombinant BMPR1B at 40 nM related to control ULK1
Procedure, shortened: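 Radiometric activity assays in a panel of 327 human recombinant kinases, each run in duplicate at one inhibitor concentration. Activity remaining is expressed as percent of vehicle control, and percent inhibition is calculated as 100% minus percent activity remaining.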

[7] = target: Cyclin-dependent kinase 1 (Homo sapiens) (UniProt P06493); assay: Inhibition of human recombinant CDC2 at 40 nM related to control ULK1
[8] = target: Leukocyte tyrosine kinase receptor (Homo sapiens) (UniProt P29376); assay: Inhibition of human recombinant LTK at 500 nM in presence of ATP by radiometric assay relative to control
Homo sapiens = species: Homo sapiens; assay: Inhibition of human recombinant p70S6K at 500 nM in presence of ATP by radiometric assay relative to control
[9] = target: Cyclin-dependent kinase 6 (Homo sapiens) (UniProt Q00534); assay: Inhibition of human recombinant CDK6 at 500 nM related to control ULK1
[10] = target: T3, Mitogen-activated protein kinase 13 (Homo sapiens) (UniProt O15264); assay: Inhibition of human recombinant p38delta at 500 nM related to control ULK1
T3 sequence (whole entry): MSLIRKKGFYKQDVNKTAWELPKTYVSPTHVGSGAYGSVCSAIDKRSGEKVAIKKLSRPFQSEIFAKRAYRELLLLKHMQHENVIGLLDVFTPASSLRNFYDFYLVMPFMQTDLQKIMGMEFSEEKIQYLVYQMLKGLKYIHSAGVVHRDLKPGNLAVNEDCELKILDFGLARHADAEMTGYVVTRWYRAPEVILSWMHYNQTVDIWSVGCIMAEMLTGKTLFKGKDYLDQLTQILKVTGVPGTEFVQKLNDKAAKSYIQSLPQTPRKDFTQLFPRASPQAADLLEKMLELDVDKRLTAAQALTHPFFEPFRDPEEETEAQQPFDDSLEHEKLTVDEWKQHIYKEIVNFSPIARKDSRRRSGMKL

[11] = target: Myosin light chain kinase 2, skeletal/cardiac muscle (Homo sapiens) (UniProt Q9H1R3); assay: Inhibition of human recombinant skMLCK at 500 nM related to control ULK1
[12] = target: 5'-AMP-activated protein kinase catalytic subunit alpha-2 (Homo sapiens) (UniProt P54646); assay: Inhibition of human recombinant AMPKa2 at 15 nM in presence of ATP by radiometric assay relative to control
Procedure, shortened: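 Panel of 327 recombinant human kinases, each assayed in vitro by radiometric activity assay in duplicate at a single inhibitor concentration per compound, chosen with reference to its ULK1 inhibition. Activity remaining was expressed as percent of vehicle control, and percent inhibition was calculated as 100 minus percent activity remaining.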

[13] = target: Proto-oncogene tyrosine-protein kinase Src (Homo sapiens) (UniProt P12931); assay: Inhibition of human recombinant SRC at 15 nM in presence of ATP by radiometric assay relative to control
[14] = target: Tyrosine-protein kinase FRK (Homo sapiens) (UniProt P42685); assay: Inhibition of human recombinant FRK at 15 nM related to control ULK1
[15] = target: Serine/threonine-protein kinase D2 (Homo sapiens) (UniProt Q9BZL6); assay: Inhibition of human recombinant PKD2 at 15 nM related to control ULK1

Sequence of Tyrosine-protein kinase FRK (Homo sapiens) (P42685 whole entry): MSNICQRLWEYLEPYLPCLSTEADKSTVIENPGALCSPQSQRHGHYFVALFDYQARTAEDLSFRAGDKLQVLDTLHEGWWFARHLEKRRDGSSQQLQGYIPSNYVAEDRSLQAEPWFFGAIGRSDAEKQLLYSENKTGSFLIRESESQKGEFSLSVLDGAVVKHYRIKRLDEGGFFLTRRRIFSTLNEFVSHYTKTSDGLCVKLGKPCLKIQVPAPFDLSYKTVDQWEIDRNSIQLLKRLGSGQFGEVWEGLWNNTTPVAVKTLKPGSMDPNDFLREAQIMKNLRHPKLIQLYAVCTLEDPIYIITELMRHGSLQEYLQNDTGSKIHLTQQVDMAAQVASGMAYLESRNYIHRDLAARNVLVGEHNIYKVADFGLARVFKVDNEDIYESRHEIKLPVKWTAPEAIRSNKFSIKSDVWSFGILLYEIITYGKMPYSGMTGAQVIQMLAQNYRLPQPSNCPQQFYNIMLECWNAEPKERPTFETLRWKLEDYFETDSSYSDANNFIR
Sequence of Proto-oncogene tyrosine-protein kinase Src (Homo sapiens) (P12931 2-536 limits assumed): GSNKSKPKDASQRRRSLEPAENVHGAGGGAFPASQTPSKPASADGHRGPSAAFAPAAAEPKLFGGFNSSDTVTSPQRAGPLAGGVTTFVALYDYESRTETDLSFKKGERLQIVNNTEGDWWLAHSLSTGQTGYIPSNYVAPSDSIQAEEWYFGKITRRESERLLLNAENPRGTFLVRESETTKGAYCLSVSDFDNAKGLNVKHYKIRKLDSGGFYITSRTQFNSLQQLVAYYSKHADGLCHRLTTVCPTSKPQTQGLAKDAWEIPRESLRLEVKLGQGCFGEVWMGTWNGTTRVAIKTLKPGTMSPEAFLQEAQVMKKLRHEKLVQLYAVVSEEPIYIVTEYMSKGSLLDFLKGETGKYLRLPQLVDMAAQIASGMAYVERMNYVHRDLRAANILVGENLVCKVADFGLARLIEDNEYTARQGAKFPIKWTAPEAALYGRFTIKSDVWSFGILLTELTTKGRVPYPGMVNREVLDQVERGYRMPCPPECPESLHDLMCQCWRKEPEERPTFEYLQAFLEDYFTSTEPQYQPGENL
Sequence of Cyclin-dependent kinase 1 (Homo sapiens) (P06493 whole entry, looked up): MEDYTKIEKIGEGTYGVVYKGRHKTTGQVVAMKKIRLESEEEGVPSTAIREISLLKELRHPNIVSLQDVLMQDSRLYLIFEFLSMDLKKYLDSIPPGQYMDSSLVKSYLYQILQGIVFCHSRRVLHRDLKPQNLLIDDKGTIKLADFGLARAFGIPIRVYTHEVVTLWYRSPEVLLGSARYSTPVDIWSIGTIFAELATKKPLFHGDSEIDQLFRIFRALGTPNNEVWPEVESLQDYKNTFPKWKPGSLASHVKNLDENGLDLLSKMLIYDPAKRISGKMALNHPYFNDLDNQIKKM
Sequence of 5'-AMP-activated protein kinase catalytic subunit alpha-2 (Homo sapiens) (P54646 whole entry, looked up): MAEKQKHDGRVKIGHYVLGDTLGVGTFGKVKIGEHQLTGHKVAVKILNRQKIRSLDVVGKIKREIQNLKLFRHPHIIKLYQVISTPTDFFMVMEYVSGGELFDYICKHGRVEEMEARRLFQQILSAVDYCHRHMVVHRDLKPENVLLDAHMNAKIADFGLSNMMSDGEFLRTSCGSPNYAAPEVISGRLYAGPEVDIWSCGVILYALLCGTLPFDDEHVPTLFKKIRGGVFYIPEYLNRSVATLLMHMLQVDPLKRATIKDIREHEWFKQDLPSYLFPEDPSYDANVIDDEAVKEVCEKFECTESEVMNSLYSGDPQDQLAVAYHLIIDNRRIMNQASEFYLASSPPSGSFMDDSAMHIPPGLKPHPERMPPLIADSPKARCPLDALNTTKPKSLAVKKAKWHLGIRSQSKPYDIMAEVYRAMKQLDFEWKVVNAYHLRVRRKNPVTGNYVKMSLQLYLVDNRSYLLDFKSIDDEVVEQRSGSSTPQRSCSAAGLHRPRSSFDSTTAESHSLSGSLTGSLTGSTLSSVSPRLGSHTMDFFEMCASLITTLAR
Sequence of Ephrin type-A receptor 7 (Homo sapiens) (Q15375 28-998 limits assumed): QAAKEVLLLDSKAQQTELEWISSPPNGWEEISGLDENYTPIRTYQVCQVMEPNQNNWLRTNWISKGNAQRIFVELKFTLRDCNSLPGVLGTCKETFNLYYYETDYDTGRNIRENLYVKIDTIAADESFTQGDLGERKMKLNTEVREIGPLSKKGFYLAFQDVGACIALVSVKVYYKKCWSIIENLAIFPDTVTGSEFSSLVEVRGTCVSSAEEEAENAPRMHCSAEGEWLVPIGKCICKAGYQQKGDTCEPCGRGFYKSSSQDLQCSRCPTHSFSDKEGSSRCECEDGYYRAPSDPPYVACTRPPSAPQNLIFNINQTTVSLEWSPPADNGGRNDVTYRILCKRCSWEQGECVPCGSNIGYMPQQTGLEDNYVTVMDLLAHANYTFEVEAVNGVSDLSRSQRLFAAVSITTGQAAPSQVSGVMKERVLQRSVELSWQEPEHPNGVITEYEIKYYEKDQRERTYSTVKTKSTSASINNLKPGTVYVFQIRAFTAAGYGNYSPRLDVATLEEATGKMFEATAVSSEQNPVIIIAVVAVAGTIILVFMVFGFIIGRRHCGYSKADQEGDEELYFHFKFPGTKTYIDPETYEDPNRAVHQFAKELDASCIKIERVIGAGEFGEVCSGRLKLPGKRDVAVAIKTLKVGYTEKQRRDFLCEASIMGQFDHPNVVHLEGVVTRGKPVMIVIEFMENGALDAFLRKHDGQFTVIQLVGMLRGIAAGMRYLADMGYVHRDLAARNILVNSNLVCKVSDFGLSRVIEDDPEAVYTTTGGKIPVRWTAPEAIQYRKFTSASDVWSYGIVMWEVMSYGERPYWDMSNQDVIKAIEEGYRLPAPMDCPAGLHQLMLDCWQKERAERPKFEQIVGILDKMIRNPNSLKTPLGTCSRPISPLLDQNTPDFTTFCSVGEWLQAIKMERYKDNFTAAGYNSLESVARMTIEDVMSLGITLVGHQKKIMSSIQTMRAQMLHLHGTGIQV
Sequence of Myosin light chain kinase 2, skeletal/cardiac muscle (Homo sapiens) (Q9H1R3 whole entry): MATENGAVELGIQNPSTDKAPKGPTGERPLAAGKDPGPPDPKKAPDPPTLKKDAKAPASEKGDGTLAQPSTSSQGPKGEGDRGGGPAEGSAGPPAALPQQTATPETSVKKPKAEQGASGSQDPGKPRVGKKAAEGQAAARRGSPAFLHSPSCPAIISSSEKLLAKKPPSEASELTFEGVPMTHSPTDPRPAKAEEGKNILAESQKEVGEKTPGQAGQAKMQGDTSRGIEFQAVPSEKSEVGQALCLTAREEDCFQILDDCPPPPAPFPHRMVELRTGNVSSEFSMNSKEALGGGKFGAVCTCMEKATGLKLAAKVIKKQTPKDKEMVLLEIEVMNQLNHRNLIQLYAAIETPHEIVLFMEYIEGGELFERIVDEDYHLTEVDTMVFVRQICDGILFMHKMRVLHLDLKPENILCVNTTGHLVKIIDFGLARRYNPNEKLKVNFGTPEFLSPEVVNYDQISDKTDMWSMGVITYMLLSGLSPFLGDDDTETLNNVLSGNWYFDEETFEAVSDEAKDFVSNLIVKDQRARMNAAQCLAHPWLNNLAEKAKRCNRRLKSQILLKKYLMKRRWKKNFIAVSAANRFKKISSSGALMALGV
Sequence of Cyclin-dependent kinase 6 (Homo sapiens) (Q00534 whole entry): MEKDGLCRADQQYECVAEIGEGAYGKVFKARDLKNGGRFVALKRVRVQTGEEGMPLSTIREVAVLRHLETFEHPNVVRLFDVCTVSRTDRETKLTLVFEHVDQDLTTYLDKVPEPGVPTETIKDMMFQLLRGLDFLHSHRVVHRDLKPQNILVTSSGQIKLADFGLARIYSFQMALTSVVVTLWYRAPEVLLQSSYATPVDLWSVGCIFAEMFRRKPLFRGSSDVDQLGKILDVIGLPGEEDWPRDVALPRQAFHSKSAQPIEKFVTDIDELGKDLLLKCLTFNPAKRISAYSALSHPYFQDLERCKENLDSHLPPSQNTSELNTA
Sequence of Serine/threonine-protein kinase MARK2 (Homo sapiens) (Q7KZI7 whole entry): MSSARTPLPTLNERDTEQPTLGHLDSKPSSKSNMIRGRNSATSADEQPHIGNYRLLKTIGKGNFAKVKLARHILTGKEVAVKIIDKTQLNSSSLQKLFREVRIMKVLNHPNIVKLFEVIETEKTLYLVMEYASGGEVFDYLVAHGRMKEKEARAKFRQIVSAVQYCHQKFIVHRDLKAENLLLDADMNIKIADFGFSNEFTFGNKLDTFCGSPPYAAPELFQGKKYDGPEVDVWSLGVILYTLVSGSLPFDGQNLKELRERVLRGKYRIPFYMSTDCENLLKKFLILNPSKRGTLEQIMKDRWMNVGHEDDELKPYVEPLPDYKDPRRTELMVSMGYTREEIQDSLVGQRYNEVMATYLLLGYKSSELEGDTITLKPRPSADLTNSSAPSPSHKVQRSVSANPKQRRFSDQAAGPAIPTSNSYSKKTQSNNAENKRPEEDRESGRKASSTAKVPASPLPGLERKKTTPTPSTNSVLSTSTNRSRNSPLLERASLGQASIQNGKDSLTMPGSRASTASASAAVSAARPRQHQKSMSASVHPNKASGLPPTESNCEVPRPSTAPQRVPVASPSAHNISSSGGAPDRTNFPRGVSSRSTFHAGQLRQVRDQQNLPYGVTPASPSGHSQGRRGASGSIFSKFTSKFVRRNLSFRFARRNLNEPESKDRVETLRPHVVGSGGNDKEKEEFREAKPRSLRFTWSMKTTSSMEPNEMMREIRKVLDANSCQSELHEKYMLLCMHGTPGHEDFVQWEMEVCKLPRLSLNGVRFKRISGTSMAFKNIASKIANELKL

O=C(N[C@@H](C1CC1)C(F)(F)F)c1cc(-c2cnn3cc(-c4ccc(F)cc4)cnc23)cs1
inhibition [1]: 43% | inhibition [2]: 0% | inhibition [3]: 12% | inhibition [4]: 8% | inhibition [5]: 34% | fold change (FC) [6]: 0 | fold change (FC) [7]: 0.62

CNC(=O)c1ccccc1Oc1nc(Nc2cc(OC)c(OC)c(OC)c2)ncc1Br
inhibition [8]: 3% | inhibition (Homo sapiens): 0% | fold change (FC) [9]: 0 | fold change (FC) [10]: 0.26 | fold change (FC) [11]: 0

CC(C)[C@H](NC(=O)c1cc(-c2cnn3cc(-c4ccc(OCCN5CCCCC5)cc4)cnc23)cs1)C(F)(F)F
inhibition [12]: 83% | inhibition [13]: 15% | fold change (FC) [14]: 0.15 | fold change (FC) [15]: 0

Source: ChEMBL document CHEMBL5653631, “A Potent and Selective ULK1 Inhibitor Suppresses Autophagy and Sensitizes Cancer Cells to Nutrient Stress” (iScience, 2018)
